The array DNA melting data of Ke et al. (doi:10.1101/2024.01.08.574731)

Columns and labels:
[1] = folding enthalpy; higher = less favourable; fluorescence melt of hairpins on a sequencing array, two-state fit; conditions: sodium 0.088 M
Outline: (§1)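 Folding enthalpy and melting temperature were estimated with bootstrapped two-state fits and combined across four replicates by inverse-variance weighting, with fitted temperatures raised by 9.35 °C to match UV melts. The data were Cy3 fluorescence of library hairpins, with annealed Cy3 and quencher oligos, on a sequenced MiSeq flow cell in 50 mM Na-HEPES pH 8.0, 25 mM NaCl, imaged in 2.5 °C steps up to 60 °C and normalised to pre-quench Cy3 and control constructs.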

[2] = melting temperature; fluorescence melt of hairpins on a sequencing array, two-state fit, raised by 9.35 °C to match UV melts; conditions: sodium 0.088 M
Outline: as §1

Row | Sequence | folding enthalpy [1] [kcal/mol] | Tm [2] [°C]
1 | GCCTAACCGAAAGGTGGC (((..(((....)))))) | -23.2 | 53.2
2 | GTGAGCGAAAGCTAGCAC ((((((....)))..))) | -11.4 | 40.4
3 | GATCGATCTCTCGATC ((((((....)))))) | -41.2 | 51.4
4 | CGTCGGAAACGACG (((((....))))) | -27.6 | 69.2
5 | GTACTCGAAAGAGCTAC ((((((....))).))) | -16.4 | 35
6 | GTGAGCGAAAGCTGCCAC ((((((....)))..))) | -8.52 | 37.6
7 | GACGAGGGAAACCCCGTC ((((.((....)).)))) | -31.4 | 51
8 | CAAGTGAAAACTTG (((((....))))) | -23.7 | 42.9
9 | GACAGCCCGAAAGGGGTC (((..(((....)))))) | -11.4 | 34.6
10 | GTGGGGCGAAAGCCTCAC (((.(((....))).))) | -30.2 | 67.6
11 | GGGCAGTCGAAAGACCCC (((..(((....)))))) | -21.6 | 41.7
12 | GACGTGGGAAACTGCGTC ((((..(....)..)))) | -24.6 | 47.6
13 | GCACGCGAAAGCGTCTGC ((((((....)))..))) | -11.1 | 47.4
14 | GCAACAGGAAACTGCTGC (((.(((....))).))) | -30.2 | 44.6
15 | GTGCAGGGAAACCTGCGC (.(((((....))))).) | -26.2 | 58.9
16 | GCCACAACGAAAGTTGGC (((..(((....)))))) | -15.3 | 48.5
17 | GCATGGCGAAAGCATTGC (((..((....))..))) | -20 | 49.6
18 | GTTTCTGGAAACAGAAGC (.(((((....))))).) | -26.3 | 39.5
19 | GCTATTGGAAACAACAGC (((.(((....))).))) | -16.9 | 33.7
20 | GATGCCGGAAACGGCACC (.(((((....))))).) | -9.72 | 44.5
21 | GAATTGCGAAAGCATTTC (((.(((....))).))) | -21.7 | 44.8
22 | GATACCGAAAGGTCATC ((((((....))).))) | -17 | 35.6
23 | GTTAAGCGAAAGCTAAAC (((.(((....))).))) | -19.9 | 41.5

Row | Sequence | folding enthalpy [1] [kcal/mol] | Tm [2] [°C]
24 | GATCTCATACGAGATC ((((((....)))))) | -37.8 | 52.6
25 | GACAGTGGAAACATTGTC ((((.((....)).)))) | -32.4 | 43
26 | GCACTCGAAAGAGTGTGC ((((((....)))..))) | -20.1 | 63.8
27 | GTACGAGGAAACTTGTAC ((((.((....)).)))) | -37.1 | 44
28 | GCGAAAGATCGC ((((....)))) | -12.4 | 39.9
29 | GATCACAAATGTGATC ((((((....)))))) | -33.4 | 55.5
30 | GTTGATCGAAAGATTAAC (((.(((....))).))) | -30.6 | 44.8
31 | GCGGGAGCCGC ((((...)))) | -9.67 | 54.9
32 | GACTCACGAAAGTGCGTC (((.(((....))).))) | -32.8 | 50.6
33 | GCTCGTGGAAACACAAGC (((.(((....))).))) | -20 | 43.9
34 | GAGTCACGAAAGTGCCTC (((.(((....))).))) | -23.5 | 50
35 | GGGTTCCGAAAGGATCCC (((.(((....))).))) | -42.1 | 55.9
36 | GGTTGCGAAAGCATCACC ((((((....)))..))) | -13 | 36.2
37 | GATAGGGGAAACCCTGTC ((.((((....)))).)) | -25.4 | 43.7
38 | GATACCGAAAGGTATATC ((((((....)))..))) | -16.3 | 45.2
39 | GATGTAGAAATACATC ((((((....)))))) | -30.3 | 45.7
40 | GATCACACCGGTGATC ((((((....)))))) | -39.3 | 57.3
41 | GATCGTCAAACGATC ((((((...)))))) | -31.7 | 52.1
42 | GATCCGGAGGCGGATC ((((((....)))))) | -33.4 | 57.8
43 | GATCGGCGAAAGCCCATC (((.(((....))).))) | -11.2 | 36.4
44 | GCGCACGAAAGTGGCCGC ((((((....)))..))) | -19.4 | 54.1
45 | GCTTCGCGAAAGCAATGC ((.(.((....)).).)) | -16.4 | 33.2
46 | CGTGCGGAAACGCTACG ((((((....))).))) | -27.6 | 50.6

Row | Sequence | folding enthalpy [1] [kcal/mol] | Tm [2] [°C]
47 | GCAACCGAAAGGTGCTGC ((((((....)))..))) | -23.5 | 57.1
48 | GTGTCCGAAAGGATCAC ((((((....))).))) | -25.2 | 51
49 | GTTTACGGAAACGTAAGC (.(((((....))))).) | -22.4 | 41.5
50 | CGCGGACAGTTCCGCG ((((((....)))))) | -40.7 | 66.6
51 | GTTGGCGGAAACGCTAGC (.(.(((....))).).) | -13.2 | 34.5
52 | GGCTTCGAAAGAACGCC ((((((....))).))) | -22.7 | 50.9
53 | GTACCGGGAAACCGATAC (((.(((....))).))) | -27.7 | 40
54 | GTTCACGGAAACATGAAC (((((.(....).))))) | -21.1 | 36.6
55 | GCTATTGGAAACAATGGC ((.((((....)))).)) | -36.1 | 45.7
56 | CGCGGACCGATCCGCG ((((((....)))))) | -36.5 | 68.5
57 | GTCGACGAAAGTCTAGAC ((((((....)))..))) | -24 | 42.3
58 | GCTTCATCGAAAGATAGC (((..(((....)))))) | -13 | 28.3
59 | GGGTGCGGAAACGCATCC ((.((((....)))).)) | -29.8 | 64.7
60 | GGGAGTCGAAAGACCCCC (((.(((....))).))) | -37.3 | 59.3
61 | GCTATGCGAAAGCAAGGC ((..(((....)))..)) | -18.4 | 42.5
62 | GGTAGACCGAAAGGTACC (((..(((....)))))) | -19.8 | 38
63 | GTGCGGGGAAACCTGCAC ((((.((....)).)))) | -29.3 | 58.7
64 | GAATCGGGAAACCGACTC ((.((((....)))).)) | -20.4 | 35.1
65 | GCGGATGGAAACATTCGC (((.(((....))).))) | -43.5 | 55.1
66 | GGCCGAGGAAACCCAGCC (((.(.(....).).))) | -11.8 | 29.6
67 | GTGGTCCCGAAAGGGCAC (((..(((....)))))) | -14.8 | 42.5
68 | GACGATGCGAAAGCAGTC (((..(((....)))))) | -16.9 | 44
69 | GGTTTGGCGAAAGCCACC (((..(((....)))))) | -8.59 | 31.9

Row | Sequence | folding enthalpy [1] [kcal/mol] | Tm [2] [°C]
70 | GGAGGCGAAAGCCGCTCC ((((((....)))..))) | -9.69 | 49.2
71 | GCGACATGTCGC ((((....)))) | -37 | 63.8
72 | GATCCGGGCCGGATC ((((((...)))))) | -46.2 | 60.3
73 | GCGTTGCGAAAGCATCGC (((.(((....))).))) | -55.8 | 61.3
74 | GGAAACACGAAAGTGTCC (((..(((....)))))) | -12.6 | 36.5
75 | GATCGGAGTTCCGATC ((((((....)))))) | -37.8 | 56.7
76 | GGGAAAGGAAACTTTTCC ((.((((....)))).)) | -27 | 40.6
77 | GATTGCGGAAACGCAATC (((((((....))))))) | -37.8 | 67.9
78 | GCTTCGCGAAAGCGCAGC (((.(((....))).))) | -30.7 | 54.1
79 | GGATTTCGAAAGAATTCC (((.(((....))).))) | -31.1 | 42
80 | GGAGAGGAAACTCTCC ((((((....)))))) | -35.1 | 56.9
81 | GCTGGGCGAAAGCCGTGC ((..(((....)))..)) | -18.2 | 47.6
82 | GGTCATGGAAACATGATC (.(((((....))))).) | -31.5 | 47
83 | GCCTTGGGAAACTAGGGC (((.(.(....).).))) | -30.1 | 36.5
84 | GTGCAAGAAATTGCAC ((((((....)))))) | -36.2 | 56.6
85 | GGTAAAGGAAACTTTATC (.(((((....))))).) | -18.7 | 30.5
86 | GCTATAGGAAACTATAGC (((((((....))))))) | -39.5 | 53.2
87 | GATCACAAAGGTGATC ((((((....)))))) | -32.8 | 53.6
88 | GTTACCGAAAGGTCTAAC ((((((....)))..))) | -9.14 | 29.2
89 | GATCTCCCGAAAGGGATC (((..(((....)))))) | -9.21 | 29.6
90 | GCTTTACGAAAGTAAGC (((.(((....)))))) | -22.7 | 46.2
91 | GACAGGCGAAAGCCCGTC (((.(((....))).))) | -22.3 | 52.9
92 | GCGATTTATCGC ((((....)))) | -28.4 | 68.7
